Compound activity: PubChem BioAssay, several laboratories
A selection: hits, their analogues and other compounds. The true share with any hit is near 8.7%.
E coli WT exp – growth inhibitors of wild-type E. coli, primary screen, strain BW25113, expanded library, OD600 | OD600 absorbance | growth inhibition, % at 100 µM | 0.15% of 98,000 active;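 active = growth inhibition above about 50% at one test dose, limit read from the data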;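 also: growth measured after 20 h incubation at 37 °C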
Ecoli tolC – growth inhibitors of E. coli tolC mutant, primary screen, strain BW25113 ΔtolC::kan, 384-well. OD615. growth inhibition, % at 10 µM (by protocol). 2.2% of 65,000 active;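 active = growth inhibition at or above a cutoff equal to the mean over every tested compound plus 3 SD, cut at about 60% in these data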;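 also: growth measured after 20 h incubation at 37 °C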
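Test system: tolC-deleted E. coli BW25113; medium: LB with kanamycin 50 µg/mL; compound: single-point testing at 10 µM; incubation: 20 h compound exposure of bacteria at 37 °C; signal: OD at 615 nm; evaluation: growth inhibition in percent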
PostGolgi yeast – phenotypic screen on post-Golgi transport, primary screen. AID 739, 2007. post-Golgi transport phenotypic cell assay. inhibition, % at 10 µM. 0.9% of 98,000 active;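 also: yeast cells grown in 1536-well plates; yeast grown about 18 h at 30C before absorbance read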
PostGolgi ctrl – growth inhibition of yeast control strain, primary screen, counter-screen for post-Golgi transport modulator project | efflux-deficient yeast background strain, growth absorbance A615, 16 h | AID 738, 2007 | 5% of 98,000 active | inhibition, % at 10 µM
Cav3 T inh – Cav3.2 calcium influx blockers – cell-based, Fluo-4 calcium fluorescence, FDSS, MLSMR library, primary screen; Voltage-dependent T-type calcium channel subunit alpha-1H (Homo sapiens), O95180; Cav3.2-expressing cells; active compounds read low; B-score at 10 µM; 4% of 100,000 active; AID 449739, 2010;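 active = single-dose well whose peak fluorescence ratio is a statistical outlier from its plate by either plate-standardised score or position-corrected B-score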
Pyk2 oligo antag – antagonists of Pyk2 self-association, primary screen, Q293 cells, FERM NanoBiT luminescence, HTS | Protein-tyrosine kinase 2-beta (Homo sapiens), Q14289 | active compounds read low | z-score (the deposit names both 25 µM and 10 µM) | 0.83% of 99,000 active | AID 1347419, 2020;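 active = Z-score of -3 or lower, scaled per plate to the spread of control and sample wells; inactive = z-score above -3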;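 also: negative z-score means lost luminescence so less FERM oligomerization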
Target sequence (Q14289 whole entry, looked up): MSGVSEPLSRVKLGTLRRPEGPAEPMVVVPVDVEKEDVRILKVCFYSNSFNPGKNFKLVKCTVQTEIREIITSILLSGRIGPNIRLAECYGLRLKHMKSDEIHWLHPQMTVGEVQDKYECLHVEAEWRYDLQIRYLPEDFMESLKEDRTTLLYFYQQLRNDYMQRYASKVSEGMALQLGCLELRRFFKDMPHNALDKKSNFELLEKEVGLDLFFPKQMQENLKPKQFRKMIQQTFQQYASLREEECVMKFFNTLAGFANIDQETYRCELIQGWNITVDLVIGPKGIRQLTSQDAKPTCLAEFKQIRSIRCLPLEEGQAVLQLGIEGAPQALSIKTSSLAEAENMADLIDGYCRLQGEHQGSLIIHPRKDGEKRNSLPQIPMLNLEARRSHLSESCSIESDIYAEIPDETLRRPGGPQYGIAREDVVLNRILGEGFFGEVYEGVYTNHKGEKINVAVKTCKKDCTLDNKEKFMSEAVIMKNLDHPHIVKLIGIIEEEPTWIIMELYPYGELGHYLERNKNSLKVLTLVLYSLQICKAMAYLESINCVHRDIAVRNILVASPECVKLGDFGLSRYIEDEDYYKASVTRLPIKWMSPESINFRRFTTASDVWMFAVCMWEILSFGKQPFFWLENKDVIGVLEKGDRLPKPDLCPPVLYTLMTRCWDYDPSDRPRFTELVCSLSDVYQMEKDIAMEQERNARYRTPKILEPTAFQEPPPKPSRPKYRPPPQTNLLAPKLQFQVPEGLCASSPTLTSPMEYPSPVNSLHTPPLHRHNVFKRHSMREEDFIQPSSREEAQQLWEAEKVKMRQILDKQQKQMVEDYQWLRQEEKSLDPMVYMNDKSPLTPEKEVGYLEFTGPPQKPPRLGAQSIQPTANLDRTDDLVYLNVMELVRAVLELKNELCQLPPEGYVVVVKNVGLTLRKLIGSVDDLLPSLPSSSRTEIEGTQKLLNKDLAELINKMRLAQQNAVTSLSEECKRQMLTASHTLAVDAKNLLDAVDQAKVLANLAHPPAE
Active calls of the source: *; . = no result shown. Rule as the data show it, unless noted: active = inhibition above about 30%; inactive = the rest.

SMILES	E coli WT exp	Ecoli tolC	PostGolgi yeast	PostGolgi ctrl	Cav3 T inh	Pyk2 oligo antag
COc1ccc(NS(=O)(=O)c2ccc3c(c2)CCC(=O)N3)c(OC)c1	-6.0	-12.1	4.1	2.6	0.426	1.08
CS(=O)(=O)N(CC(=O)Nc1ccccc1Sc1ccccc1)c1ccc(F)cc1	-18.0	.	-2.0	54.5*	-3.6	-0.87
O=c1[nH]cnc2nc(-c3ccccc3)c(-c3ccccc3)nc12	-7.0	5.3	-3.0	1.2	1.73	-0.68
Cc1nc(N2CCN(C(=O)COc3ccccc3)CC2)c2c(C)c(C)sc2n1	3.0	.	12.9	14.4	-3.95*	-0.9
Cc1ccc(Cl)cc1N1CCN(C(c2cccnc2)c2nnnn2C2CCCCC2)CC1 (configuration not stated)	0.0	17.6	4.6	36.9*	-4.99*	-1.65
CCCNC(=O)C(C)n1c2ccccc2c2nc(=O)cc(C)n21 (configuration not stated)	-2.0	.	4.8	32.8*	0.0174	.
COc1ccc(C2C(C(=O)Nc3ccc4c(c3)OCCO4)c3ccccc3C(=O)N2C)cc1 (configuration not stated)	1.0	.	2.5	31.2*	-0.119	-0.57
Cc1[nH][nH]c(=O)c1C(c1c(C)[nH][nH]c1=O)c1cn(Cc2cccc3ccccc23)c2ccccc12	-3.0	.	6.4	25.1	-5.09*	-0.78
CCCCS(=O)(=O)c1sc2nc3c(cc2c1N)CCCC3	1.0	2.6	-1.4	6.2	-1.01	-1.23
Oc1cccc(O)c1O	.	.	.	.	0.861	.
COc1ccc(-c2n[nH]c(C)c2-c2cnn(-c3ccccc3)c2)c(O)c1C	-12.0	.	-12.0	49.7*	-0.0993	-0.7
CCCCS(=O)(=O)C1CCS(=O)(=O)C1 (configuration not stated)	.	.	.	.	.	1.78
CCOC(=O)Cc1csc(NC(=O)COc2ccccc2)n1	2.0	5.6	2.4	1.0	-1.74	0.36
O=C(Nc1ccc2nc(-c3cccs3)[nH]c2c1)c1ccco1	-2.0	89.6*	3.3	-0.5	0.289	0.36
Clc1cccc(Nc2ncnc3ccc(Br)cc23)c1	2.0	.	9.4	46.2*	-2.57	-1.6
Cc1ccc(CN2CCN(/N=C/c3cc(Br)ccc3O)CC2)cc1	-7.0	.	74.1*	21.9	-0.587	1.21
COc1ccc(OC)c(CCNC(=O)CS(=O)(=O)Cc2nc(-c3ccccc3C)oc2C)c1	-4.0	45.1	6.2	36.6*	.	1.3
CCCOC(=O)Nc1nnc(CCC)s1	10.0	.	20.0	0.9	0.3	-0.15
CC(NS(=O)(=O)c1cccc(Cl)c1)C(=O)Nc1ccc(-c2nc3ccccc3s2)cc1 (configuration not stated)	-8.0	.	-4.8	10.3	.	-0.8
Cc1cc(C)c2[nH]c(=O)c(CN(Cc3ccco3)C(=O)C3CCCO3)cc2c1 (configuration not stated)	1.0	-0.9	6.0	0.0	0.0335	-0.16
Cc1c(C(=O)N2CCN(CCc3ccccc3)CC2)oc2ccccc12	13.0	9.8	7.0	13.1	-0.166	-1.32
O=[N+]([O-])c1c(C(Cl)Cl)nn(-c2ccccc2)c1N1CCCC1	6.0	.	-0.8	31.0*	-0.648	-0.44
COc1ccc(Cn2c(SCc3cc(C)ccc3C)nc3cc(OC)c(OC)cc3c2=N)cc1	6.0	.	75.8*	62.6*	-0.798	-0.36
O=C(NNC(=O)c1cccnc1SCc1cccc([N+](=O)[O-])c1)c1ccccn1	.	.	.	.	.	1.02
Cc1ccc2[nH]c3c(N4CCc5ccccc5C4)ncnc3c2c1	-10.0	.	-39.9	42.8*	-2.95	-1.25
SMILES	E coli WT exp	Ecoli tolC	PostGolgi yeast	PostGolgi ctrl	Cav3 T inh	Pyk2 oligo antag
COC(=O)c1ccc(Oc2c(C(F)(F)F)oc3c(CN4CCN(C)CC4)c(O)ccc3c2=O)cc1	5.0	.	-3.5	34.6*	0.608	-0.4
Cc1cc(Cl)c(S(=O)(=O)N2CCCCCC2)cc1OCC(N)=O	11.0	12.3	-4.2	17.3	0.055	-0.09
O=C(CNS(=O)(=O)c1ccc(Br)s1)Nc1ccc2c(c1)OCCO2	9.0	7.5	8.4	-4.3	-1.12	2.32
CCSc1ncnc2c1sc1nc(-c3ccco3)c3c(c12)CC(C)(C)OC3	3.0	.	14.2	32.3*	.	.
O=C(CN1CCN(c2ccccc2F)CC1)c1ccc2cc[nH]c2c1	-2.0	4.3	3.0	11.7	.	.
O=C(NC(=S)Nc1cccc(Cl)c1N1CCCCC1)c1cccs1	-13.0	.	5.8	51.7*	-2.37	-0.3
Fc1ccc(N2CCN(C(c3cccs3)c3nnnn3C3CCCC3)CC2)cc1 (configuration not stated)	-20.0	3.0	10.9	35.7*	-2.15	-2.53
CCN(c1ccccc1)S(=O)(=O)c1ccc2[nH]cc(C(=O)NCCOC)c(=O)c2c1	-11.0	1.3	3.9	-1.3	1.22	-0.33
CCc1ccc(OCC(=O)Nc2ncc3c(n2)CC(C)(C)CC3=O)cc1	2.0	-2.4	19.4	4.0	0.87	0.51
CCCCC(=O)NCCc1cc2c(OC)ccc(OC)c2[nH]c1=O	8.0	5.9	15.1	7.2	.	-0.74
CC(C)C1(C)C(=O)N=C2c3ccccc3C(=O)N21 (configuration not stated)	2.0	-11.9	0.8	-0.1	0.0451	0.42
CCc1ccc(NS(=O)(=O)c2ccc(OC)c(C)c2)cc1	-3.0	.	-9.5	35.5*	-3.33	-3.34*
COCCn1c(=S)[nH]c2ccc(N(C)C)cc2c1=O	2.0	-9.9	19.5	6.1	-0.207	-1.13
C/C(=N\O)C(=O)OC1CC(C)CCC1C(C)C (configuration not stated)	14.0	22.4	-1.0	7.5	-4.71*	-0.61
COc1ccc(NC(=O)CCN2CCN(S(=O)(=O)c3ccc(Cl)cc3)CC2)cc1	-5.0	.	-6.3	-5.0	0.00985	-0.07
Nc1cc(-c2ccc(Br)cc2)nn1S(=O)(=O)c1ccccc1	-5.0	0.9	-2.5	4.3	-0.0316	.
Nc1nc(Nc2ccc(Cl)cc2)nc2ccccc12	93.0*	.	0.7	11.0	0.38	-0.94
O=C1C2=C(Nc3ccccc3SC2c2ccco2)c2ccccc21 (configuration not stated)	20.0	100.0*	12.3	71.9*	-5.14*	-0.54
CC1(C)CC(=O)C2=C(C1)N=c1s/c(=C/c3ccc(F)c(F)c3)c(=O)n1C2c1ccc(F)cc1 (configuration not stated)	0.0	.	22.8	31.0*	-2.04	-0.32
Cc1ccc(C2C3=C(CCCC3=O)Nc3nc(SCC(=O)NCc4ccco4)[nH]c(=O)c32)cc1 (configuration not stated)	-10.0	10.9	-4.7	15.0	0.162	0.51
CC(NS(=O)(=O)c1ccccc1)C(c1cccs1)N1CCN(c2ccccc2)CC1 (configuration not stated)	-8.0	26.6	-4.9	39.2*	-4.55	-1.13
COc1ccccc1NC(=O)N(CCN1CCCC1)Cc1cc2cc(C)ccc2[nH]c1=O	.	.	.	.	-0.288	0.36
O=C(COc1ccc2ccccc2c1Br)Nn1cnnc1	-11.0	12.8	-1.6	4.8	1.37	0.81
COc1ccccc1-c1c(C(F)(F)F)oc2cc(OC(=O)c3ccccc3[N+](=O)[O-])ccc2c1=O	0.0	.	4.0	31.0*	-0.471	-0.71
COc1cc(C2C(C#N)=C(N)Oc3cc(O)ccc32)cc2c1OCO2 (configuration not stated)	8.0	9.2	-7.2	9.1	-3.72	-1.43
COC(=O)c1cc(NC(=O)Nc2cc(OC)ccc2OC)cc(C(=O)OC)c1	-7.0	.	2.3	19.8	-0.688	-0.57
